We go through 36 compounds from ChEMBL document CHEMBL3232956, “Solid-supported synthesis, molecular modeling, and biological activity of long-chain arylpiperazine derivatives with cyclic amino acid amide fragments as 5-HT(7) and 5-HT(1A) receptor ligands” (Eur J Med Chem, 2014).

Usually Ki stands for a dissociation constant, usually derived from enzyme kinetics or from competition with a known ligand. High values mean lower affinity, low ones higher affinity.

Holding throughout (format): cell-based
The target of assay [1] is T1, 5-hydroxytryptamine receptor 1A (Homo sapiens, UniProt P08908).
T1 sequence (P08908 whole entry): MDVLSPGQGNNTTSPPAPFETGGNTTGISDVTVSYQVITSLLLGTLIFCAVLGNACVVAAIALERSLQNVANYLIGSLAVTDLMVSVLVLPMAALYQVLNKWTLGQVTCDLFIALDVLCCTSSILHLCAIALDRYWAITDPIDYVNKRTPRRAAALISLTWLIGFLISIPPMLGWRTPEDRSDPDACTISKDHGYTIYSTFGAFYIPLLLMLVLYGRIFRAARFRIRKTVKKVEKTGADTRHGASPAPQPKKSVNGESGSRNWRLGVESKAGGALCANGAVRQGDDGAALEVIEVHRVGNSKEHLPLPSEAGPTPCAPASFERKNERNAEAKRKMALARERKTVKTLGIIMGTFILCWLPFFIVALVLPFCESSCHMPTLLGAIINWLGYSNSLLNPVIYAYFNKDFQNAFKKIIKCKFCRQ
Briefly: Displacement of [3H]-8-OH-DPAT from human 5-HT1A receptor expressed in HEK293 cells after 1 hr by beta-counting. The method in brief:
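Human 5-HT1A receptor stably expressed in HEK293 cells; pellet homogenized in 20 vol buffer (50 mM Tris-HCl, 0.1 mM EDTA, 4 mM MgCl2, 0.1% ascorbate, pargyline), spun twice 35,000 g 20 min 4 °C, 15 min 37 °C between spins. Displacement of [3H]-8-OH-DPAT (187 Ci/mmol), 1 h room temperature; filtration, filter-bound radioactivity. Triplicate at 7-8 concentrations (10^-11–10^-4 M); Ki via Cheng-Prusoff.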
(Loss of bound radioactivity is the signal in a displacement assay; it reports binding, not function.)

In assay [2] the target is 5-hydroxytryptamine receptor 7 (Homo sapiens, UniProt P34969). The assay is described as follows: Displacement of [3H]-5-CT from human 5-HT7 receptor expressed in HEK293 cells after 1 hr by beta-counting.
Assay [3] relates to HEK293. The assay is described as follows: Selectivity ratio of Ki for human 5-HT7 receptor expressed in HEK293 cells to Ki for human 5-HT1A receptor expressed in HEK293 cells. The method in brief:
(§1)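 Ratios computed from Ki values from radioligand displacement in HEK293 membranes stably expressing human receptors: [3H]-8-OH-DPAT for 5-HT1A (1 h, room temperature) and [3H]-5-CT for 5-HT7b (1 h, 37 °C), filtration read-out. Each compound in triplicate at 7-8 concentrations (10^-11–10^-4 M); Ki by Cheng-Prusoff.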

Assay [4] concerns HEK293. Briefly: Selectivity ratio of Ki for human 5-HT1A receptor expressed in HEK293 cells to Ki for human 5-HT7 receptor expressed in HEK293 cells. The method in brief:
as §1

Structures are written as SMILES.

Sequence of 5-hydroxytryptamine receptor 7 (P34969 whole entry): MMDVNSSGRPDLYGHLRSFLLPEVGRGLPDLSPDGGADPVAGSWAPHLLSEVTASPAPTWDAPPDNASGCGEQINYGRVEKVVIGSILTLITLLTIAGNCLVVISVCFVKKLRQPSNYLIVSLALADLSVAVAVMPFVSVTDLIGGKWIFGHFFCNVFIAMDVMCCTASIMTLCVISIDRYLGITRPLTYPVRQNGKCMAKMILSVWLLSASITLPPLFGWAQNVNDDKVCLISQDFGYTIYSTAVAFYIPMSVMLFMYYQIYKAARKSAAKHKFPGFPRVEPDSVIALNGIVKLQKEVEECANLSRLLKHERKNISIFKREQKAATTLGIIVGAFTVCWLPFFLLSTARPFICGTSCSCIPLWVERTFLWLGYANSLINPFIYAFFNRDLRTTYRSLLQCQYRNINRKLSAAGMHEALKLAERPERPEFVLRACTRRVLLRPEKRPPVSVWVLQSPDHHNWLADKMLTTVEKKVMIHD

For `CSc1ccccc1N1CCN(CCCCCCC(=O)N2CCC[C@H]2C(N)=O)CC1`, the figures for the Ki in assay [1] and in assay [2] were 23 nM and 495 nM, respectively. For the same compound, the Ratio Ki with HEK293 [3] was 21; in the assay with HEK293 [4], under 1.

In the case of `COc1ccccc1N1CCN(Cc2ccc(C(=O)N3CCC[C@H]3C(N)=O)cc2)CC1`, the results for the inhibition constant Ki in assay [1] and in assay [2] were 6310 nM and 4150 nM, respectively. In addition, the results for the Ratio Ki in the assay on HEK293 [3] and in the assay with HEK293 [4] were under 1 and 2, respectively.

As for `NC(=O)[C@@H]1CCCN1C(=O)CCCCCCN1CCN(c2noc3ccccc23)CC1`, the values for the Ki in assay [1] and in assay [2] were 122 nM and 101 nM, respectively. Further, the Ratio Ki was under 1 in the assay on HEK293 [3] and 1 in the assay on HEK293 [4].

As for `CSc1ccccc1N1CCN(CCCCCC(=O)N2Cc3ccccc3C[C@H]2C(N)=O)CC1`, the inhibitory constant (Ki) is under 1 nM in assay [1] and 78 nM in assay [2]. The Ratio Ki in the assay on HEK293 [3] is over 78; in the assay on HEK293 [4], under 1.

`NC(=O)[C@@H]1Cc2ccccc2CN1C(=O)CCCCCN1CCN(c2ccc(F)cc2)CC1`: the Ki in assay [1] was 643 nM; in assay [2] it was 107 nM. Moreover, the Ratio Ki with HEK293 [3] is under 1; in the assay with HEK293 [4], 6.

For `NC(=O)[C@@H]1CCCN1C(=O)CCCCCN1CCN(c2ccc(F)cc2)CC1`, the Ki in assay [1] was found to be 573 nM; in assay [2], 1190 nM. For the same compound, the Ratio Ki with HEK293 [3] is 2; in the assay on HEK293 [4], under 1.

With `NC(=O)[C@@H]1Cc2ccccc2CN1C(=O)c1ccc(CN2CCN(c3cccc(Cl)c3Cl)CC2)cc1`, the figures for the Ki in assay [1] and in assay [2] were 212 nM and 1200 nM, respectively. In addition, the Ratio Ki in the assay with HEK293 [3] is 6; in the assay with HEK293 [4], under 1.

For the compound `NC(=O)[C@@H]1CCCN1C(=O)CCCCN1CCN(c2ccccc2O)CC1`, the figures for the inhibitory constant (Ki) in assay [1] and in assay [2] were 52 nM and 1870 nM, respectively. In addition, the Ratio Ki is 36 with HEK293 [3] and under 1 in the assay with HEK293 [4].

In the case of `NC(=O)[C@@H]1Cc2ccccc2CN1C(=O)CCCCCCN1CCN(c2noc3ccccc23)CC1`, the Ki is 89 nM in assay [1] and 28 nM in assay [2]. Besides, the results for the Ratio Ki in the assay on HEK293 [3] and with HEK293 [4] were under 1 and 3, respectively.

Take `NC(=O)[C@@H]1Cc2ccccc2CN1C(=O)CCCCCN1CCN(c2ccccc2Cl)CC1`: the figures for the Ki in assay [1] and in assay [2] were 236 nM and 393 nM, respectively. The Ratio Ki is 2 with HEK293 [3] and under 1 with HEK293 [4].

For `NC(=O)[C@@H]1CCCN1C(=O)CCCCCN1CCN(c2cccc(Cl)c2)CC1`, the figures for the Ki in assay [1] and in assay [2] were 38 nM and 478 nM, respectively. For the same compound, the Ratio Ki was 13 with HEK293 [3] and under 1 in the assay on HEK293 [4].

In the case of `NC(=O)[C@@H]1Cc2ccccc2CN1C(=O)CCCCN1CCN(c2noc3ccccc23)CC1`, the Ki in assay [1] turned out to be 377 nM; in assay [2], 18 nM. Also, the Ratio Ki was under 1 with HEK293 [3] and 21 with HEK293 [4].

With `CSc1ccccc1N1CCN(CCCCC(=O)N2CCC[C@H]2C(N)=O)CC1`, the inhibition constant (Ki) in assay [1] amounted to 47 nM; in assay [2], 163 nM. Also, the Ratio Ki in the assay on HEK293 [3] is 3; in the assay with HEK293 [4], under 1.

Take `NC(=O)[C@@H]1CCCN1C(=O)CCCCN1CCN(c2cccc(Cl)c2Cl)CC1`: the Ki is 83 nM in assay [1] and 113 nM in assay [2]. In addition, the Ratio Ki in the assay with HEK293 [3] and in the assay on HEK293 [4] was under 1 in each case.

With `CSc1ccccc1N1CCN(CCCCCCC(=O)N2Cc3ccccc3C[C@H]2C(N)=O)CC1`, the inhibition constant (Ki) in assay [1] was 2 nM; in assay [2] it was 111 nM. Besides, the Ratio Ki with HEK293 [3] was 55; with HEK293 [4], under 1.

Turning to `CSc1ccccc1N1CCN(Cc2ccc(C(=O)N3Cc4ccccc4C[C@H]3C(N)=O)cc2)CC1`, the Ki is 122 nM in assay [1] and 148 nM in assay [2]. Moreover, the results for the Ratio Ki in the assay with HEK293 [3] and with HEK293 [4] were 1 and under 1, respectively.

As for `NC(=O)[C@@H]1Cc2ccccc2CN1C(=O)CCCCCN1CCN(c2ccccc2O)CC1`, the inhibitory constant (Ki) was determined as 72 nM in assay [1] and 476 nM in assay [2]. The Ratio Ki in the assay on HEK293 [3] is 7; in the assay on HEK293 [4] it was under 1.

Take `COc1ccccc1N1CCN(CCCCCC(=O)N2CCC[C@H]2C(N)=O)CC1`: the inhibition constant (Ki) in assay [1] was found to be 44 nM; in assay [2], 1200 nM. Further, the Ratio Ki is 27 with HEK293 [3] and under 1 in the assay with HEK293 [4].

Consider `COc1ccccc1N1CCN(CCCCC(=O)N2Cc3ccccc3C[C@H]2C(N)=O)CC1`, for which the Ki in assay [1] came to 107 nM; in assay [2] it was 551 nM. Further, the Ratio Ki in the assay with HEK293 [3] is 5; with HEK293 [4], under 1.

In the case of `NC(=O)[C@@H]1CCCN1C(=O)CCCCCN1CCN(c2ccccc2Cl)CC1`, the figures for the Ki in assay [1] and in assay [2] were 232 nM and 1310 nM, respectively. Also, the Ratio Ki in the assay on HEK293 [3] is 6; in the assay on HEK293 [4], under 1.

`NC(=O)[C@@H]1Cc2ccccc2CN1C(=O)CCCCCN1CCN(c2noc3ccccc23)CC1`: the Ki in assay [1] came to 230 nM; in assay [2], 22 nM. Besides, the figures for the Ratio Ki with HEK293 [3] and in the assay on HEK293 [4] were under 1 and 10, respectively.

Regarding `CSc1ccccc1N1CCN(Cc2ccc(C(=O)N3CCC[C@H]3C(N)=O)cc2)CC1`, the inhibition constant Ki was 313 nM in assay [1] and 567 nM in assay [2]. In addition, the Ratio Ki with HEK293 [3] was 2; in the assay with HEK293 [4] it was under 1.

`COc1ccccc1N1CCN(CCCCC(=O)N2CCC[C@H]2C(N)=O)CC1`: the Ki in assay [1] is 214 nM; in assay [2], 634 nM. The values for the Ratio Ki in the assay on HEK293 [3] and with HEK293 [4] were 3 and under 1, respectively.

Take `NC(=O)[C@@H]1CCCN1C(=O)CCCCN1CCN(c2noc3ccccc23)CC1`: the Ki in assay [1] amounted to 2910 nM; in assay [2], 108 nM. Moreover, the Ratio Ki in the assay on HEK293 [3] was under 1; in the assay on HEK293 [4], 27.

With `NC(=O)[C@@H]1Cc2ccccc2CN1C(=O)CCCCN1CCN(c2ccc(F)cc2)CC1`, the inhibition constant Ki in assay [1] worked out at 1910 nM; in assay [2], 295 nM. In addition, the figures for the Ratio Ki in the assay with HEK293 [3] and in the assay with HEK293 [4] were under 1 and 6, respectively.

For `COc1ccccc1N1CCN(CCCCCC(=O)N2Cc3ccccc3C[C@H]2C(N)=O)CC1`, the inhibition constant (Ki) in assay [1] is 12 nM; in assay [2] it was 302 nM. In addition, the Ratio Ki with HEK293 [3] is 25; in the assay on HEK293 [4] it was under 1.

Take `NC(=O)[C@@H]1CCCN1C(=O)CCCCCN1CCN(c2noc3ccccc23)CC1`: the results for the Ki in assay [1] and in assay [2] were 214 nM and 50 nM, respectively. Also, the Ratio Ki with HEK293 [3] is under 1; in the assay with HEK293 [4], 4.

As for `CSc1ccccc1N1CCN(CCCCCC(=O)N2CCC[C@H]2C(N)=O)CC1`, the inhibition constant Ki in assay [1] was 14 nM; in assay [2], 153 nM. In addition, the Ratio Ki was 11 in the assay on HEK293 [3] and under 1 in the assay on HEK293 [4].

As for `NC(=O)[C@@H]1CCCN1C(=O)CCCCCN1CCN(c2cccc(Cl)c2Cl)CC1`, the Ki in assay [1] is 4 nM; in assay [2] it was 179 nM. The Ratio Ki was 45 in the assay with HEK293 [3] and under 1 with HEK293 [4].

With `NC(=O)[C@@H]1Cc2ccccc2CN1C(=O)CCCCCN1CCN(c2cccc(Cl)c2Cl)CC1`, the Ki was 16 nM in assay [1] and 95 nM in assay [2]. Moreover, the Ratio Ki in the assay on HEK293 [3] was 6; with HEK293 [4] it was under 1.

For `NC(=O)[C@@H]1CCCN1C(=O)CCCCCN1CCN(c2ccccc2F)CC1`, the inhibitory constant (Ki) stood at 141 nM in assay [1] and 3130 nM in assay [2]. For the same compound, the values for the Ratio Ki in the assay with HEK293 [3] and with HEK293 [4] were 22 and under 1, respectively.

As for `CSc1ccccc1N1CCN(CCCCC(=O)N2Cc3ccccc3C[C@H]2C(N)=O)CC1`, the Ki is 18 nM in assay [1] and 51 nM in assay [2]. Further, the figures for the Ratio Ki with HEK293 [3] and with HEK293 [4] were 3 and under 1, respectively.

On to `COc1ccccc1N1CCN(Cc2ccc(C(=O)N3Cc4ccccc4C[C@H]3C(N)=O)cc2)CC1`, for which the inhibition constant (Ki) in assay [1] stood at 77 nM; in assay [2] it was 579 nM. The Ratio Ki in the assay with HEK293 [3] is 7; in the assay with HEK293 [4], under 1.

On to `NC(=O)[C@@H]1Cc2ccccc2CN1C(=O)CCCCCN1CCN(c2cccc(Cl)c2)CC1`, for which the inhibitory constant (Ki) in assay [1] came out at 499 nM; in assay [2], 725 nM. Besides, the figures for the Ratio Ki in the assay with HEK293 [3] and in the assay on HEK293 [4] were 1 and under 1, respectively.

Turning to `CSc1ccccc1N1CCN(CCCCCC(=O)NC2CCCc3ccccc32)CC1` (stereo unspecified), in assay [2], affinity was put at a Ki of 0.22 nM.

Consider `NC(=O)[C@@H]1Cc2ccccc2CN1C(=O)CCCCN1CCN(c2ccc(Cl)cc2)CC1`, for which the values for the Ki in assay [1] and in assay [2] were 211 nM and 223 nM, respectively. For the same compound, the Ratio Ki in the assay on HEK293 [3] was 1; with HEK293 [4], under 1.
